Measured values as given in ChEMBL document CHEMBL1130330, “Synthesis of gonadotropin-releasing hormone III analogs. Structure-antitumor activity relationships” (1997).
Square brackets hold non-standard residues; d marks the D form. Peptide text beside a SMILES is read from it. pGlu = O=C1CC[C@@H](C(=O)O)N1

Legend:
[1] = test system: PC-3; assay: The concentration to inhibit cell proliferation of PC3 human tumor cell lines; type: functional
In short: (§1)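 Cell proliferation assay with peptide treatment. Cells are released from Petri dishes by trypsinization and counted directly. Results are expressed as percentage of control values.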

[2] = species on record: Homo sapiens; assay: (§2) The concentration to inhibit colony formation of MCF-7 human tumor cell lines; type: functional, MCF7
In short: (§3)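 Clonogenic assay on human tumor cell lines, with each peptide at 50 (unit as printed). Colony formation reflects cell survival. Results are given as % inhibition of colony formation relative to untreated controls, mean ± deviation.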

[3] = test system: MCF7; assay: The concentration to inhibit cell proliferation of MCF-7 human tumor cell lines; type: functional; in short: as §1
[4] = test system: Ishikawa; assay: The concentration to inhibit colony formation of Ishikawa human tumor cell lines; type: functional; in short: as §3
[5] = test system: MDA-MB-231; assay: The concentration to inhibit colony formation of MDA-MB-231 human tumor cell lines; type: functional; in short: as §3
[6] = test system: LNCaP; assay: The concentration to inhibit cell proliferation of LNCaP human tumor cell lines; type: functional
[7] = test system: PC-3; assay: The concentration to inhibit cell proliferation of PC3 human tumor cell lines using the sulforhodamine B assay; type: functional
In short: (§4)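 Sulforhodamine B assay with each peptide at 50 (unit as printed). Dye bound to cells is quantified spectrophotometrically. Results are expressed as % inhibition relative to control, mean ± deviation.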

[8] = test system: MDA-MB-231; assay: The concentration to inhibit cell proliferation of MDA-MB-231 human tumor cell lines using the sulforhodamine B assay; type: functional; in short: as §4
[9] = test system: MDA-MB-231; assay: The concentration to inhibit cell proliferation of MDA-MB-231 human tumor cell lines; type: functional; in short: as §1
[10] = test system: MCF7; assay: The concentration to inhibit cell proliferation of MCF-7 human tumor cell lines using the sulforhodamine B assay; type: functional; in short: as §4
[11] = test system: MCF7; assay: as §2; type: functional; in short: as §3
[12] = test system: LNCaP; assay: The concentration to inhibit cell proliferation of LNCaP human tumor cell lines using the sulforhodamine B assay; type: functional; in short: as §4
[13] = test system: PC-3; assay: The concentration to inhibit colony formation of PC3 human tumor cell lines; type: functional; in short: as §3

Structure (SMILES)	Inhibition [1]	Inhibition [2]	Inhibition [3]	Inhibition [4]	Inhibition [5]	Inhibition [6]	Inhibition [7]	Inhibition [8]	Inhibition [9]	Inhibition [10]	Inhibition [11]	Inhibition [12]	Inhibition [13]
NCCCC[C@H](NC(=O)[C@H](Cc1c[nH]c2ccccc12)NC(=O)[C@H](CC(=O)O)NC(=O)[C@H](Cc1c[nH]cn1)NC(=O)[C@H](CO)NC(=O)[C@H](Cc1c[nH]c2ccccc12)NC(=O)[C@H](Cc1c[nH]cn1)NC(=O)[C@@H]1CCC(=O)N1)C(=O)N1CCC[C@H]1C(=O)NCC(N)=O	14%	18%	18%	18%	44%	32%	12%	19%	18%	20%	45%	40%	21%
NCCCC[C@H](NC(=O)[C@H](Cc1ccccc1)NC(=O)[C@H](CC(=O)O)NC(=O)[C@H](Cc1c[nH]cn1)NC(=O)[C@H](CO)NC(=O)[C@H](Cc1c[nH]c2ccccc12)NC(=O)[C@H](Cc1c[nH]cn1)NC(=O)[C@@H]1CCC(=O)N1)C(=O)N1CCC[C@H]1C(=O)NCC(N)=O	–	–	–	–	21%	–	–	–	–	–	26%	–	–
NCCCC[C@H](NC(=O)[C@H](Cc1c[nH]c2ccccc12)NC(=O)[C@H](CC(=O)O)NC(=O)[C@H](Cc1c[nH]cn1)NC(=O)[C@H](CO)NC(=O)[C@H](Cc1c[nH]c2ccccc12)NC(=O)[C@H](Cc1c[nH]cn1)NC(=O)[C@@H]1CCC(=O)N1)C(=O)N1CC=C[C@H]1C(=O)NCC(N)=O	–	–	–	21%	42%	–	14%	18%	–	19%	42%	–	19%
C[C@@H](NC(=O)[C@@H]1CCCN1C(=O)[C@H](CCCCN)NC(=O)[C@H](Cc1c[nH]c2ccccc12)NC(=O)[C@H](CC(=O)O)NC(=O)[C@H](Cc1c[nH]cn1)NC(=O)[C@H](CO)NC(=O)[C@H](Cc1c[nH]c2ccccc12)NC(=O)[C@H](Cc1c[nH]cn1)NC(=O)[C@@H]1CCC(=O)N1)C(N)=O	–	–	–	6%	15%	–	2%	8%	–	8%	4%	–	3%
NCCCC[C@H](NC(=O)[C@H](Cc1cn(C=O)c2ccccc12)NC(=O)[C@H](CC(=O)O)NC(=O)[C@H](Cc1c[nH]cn1)NC(=O)[C@H](CO)NC(=O)[C@H](Cc1cn(C=O)c2ccccc12)NC(=O)[C@H](Cc1c[nH]cn1)NC(=O)[C@@H]1CCC(=O)N1)C(=O)N1CC=C[C@H]1C(=O)NCC(N)=O	–	–	–	24%	32%	–	–	–	–	–	31%	–	20%
CC(C)C[C@H](NC(=O)CNC(=O)[C@H](Cc1ccc(O)cc1)NC(=O)[C@H](CO)NC(=O)[C@H](Cc1c[nH]c2ccccc12)NC(=O)[C@H](Cc1c[nH]cn1)NC(=O)[C@@H]1CCC(=O)N1)C(=O)N[C@@H](CCCN=C(N)N)C(=O)N1CCC[C@H]1C(=O)NCC(N)=O	–	–	–	17%	29%	–	–	–	–	–	27%	–	15%
NC(=O)CNC(=O)[C@@H]1CCCN1C(=O)[C@@H]1CCCCNC(=O)C[C@H](NC(=O)[C@H](Cc2c[nH]cn2)NC(=O)[C@H](CO)NC(=O)[C@H](Cc2c[nH]c3ccccc23)NC(=O)[C@H](Cc2c[nH]cn2)NC(=O)[C@@H]2CCC(=O)N2)C(=O)N[C@@H](Cc2c[nH]c3ccccc23)C(=O)N1	–	–	–	16%	27%	–	11%	16%	–	20%	44%	–	18%
NCCCC[C@H](NC(=O)[C@H](Cc1c[nH]c2ccccc12)NC(=O)[C@H](Cc1c[nH]cn1)NC(=O)[C@@H]1CCC(=O)N1)C(=O)N[C@@H](Cc1c[nH]cn1)C(=O)N[C@@H](CC(=O)O)C(=O)N[C@@H](Cc1c[nH]c2ccccc12)C(=O)N[C@@H](CCCCN)C(=O)N1CCC[C@H]1C(=O)NCC(N)=O	–	–	–	21%	35%	–	–	–	–	–	40%	–	15%
CC(=O)NCCCC[C@H](NC(=O)[C@H](Cc1c[nH]c2ccccc12)NC(=O)[C@H](Cc1c[nH]cn1)NC(=O)[C@@H]1CCC(=O)N1)C(=O)N[C@@H](Cc1c[nH]cn1)C(=O)N[C@@H](CC(=O)O)C(=O)N[C@@H](Cc1c[nH]c2ccccc12)C(=O)N[C@@H](CCCCN)C(=O)N1CCC[C@H]1C(=O)NCC(N)=O	–	–	–	14%	42%	–	–	–	–	–	52%	–	12%
NCCCC[C@H](NC(=O)[C@H](Cc1c[nH]c2ccccc12)NC(=O)[C@H](CCC(=O)O)NC(=O)[C@H](Cc1c[nH]cn1)NC(=O)[C@H](CO)NC(=O)[C@H](Cc1c[nH]c2ccccc12)NC(=O)[C@H](Cc1c[nH]cn1)NC(=O)[C@@H]1CCC(=O)N1)C(=O)N1CCC[C@H]1C(=O)NCC(N)=O	–	–	–	5%	25%	–	12%	27%	–	17%	44%	–	20%
NCCCC[C@H](NC(=O)[C@H](CO)NC(=O)[C@H](Cc1c[nH]c2ccccc12)NC(=O)[C@H](Cc1c[nH]cn1)NC(=O)[C@@H]1CCC(=O)N1)C(=O)N[C@H]1CC(=O)NCCCC[C@@H](C(=O)N2CCC[C@H]2C(=O)NCC(N)=O)NC(=O)[C@H](Cc2c[nH]c3ccccc23)NC1=O	–	–	–	13%	27%	–	16%	21%	–	19%	44%	–	11%
NCCCC[C@H](NC(=O)[C@H](CO)NC(=O)[C@H](Cc1c[nH]c2ccccc12)NC(=O)[C@H](Cc1c[nH]cn1)NC(=O)[C@@H]1CCC(=O)N1)C(=O)N[C@@H](CC(=O)O)C(=O)N[C@@H](Cc1c[nH]c2ccccc12)C(=O)N[C@@H](CCCCN)C(=O)N1CCC[C@H]1C(=O)NCC(N)=O	–	–	–	6%	4%	–	–	2%	–	4%	5%	–	0%
CCNC(=O)[C@@H]1CCCN1C(=O)[C@H](CCCCN)NC(=O)[C@H](Cc1c[nH]c2ccccc12)NC(=O)[C@H](CC(=O)O)NC(=O)[C@H](Cc1c[nH]cn1)NC(=O)[C@H](CO)NC(=O)[C@H](Cc1c[nH]c2ccccc12)NC(=O)[C@H](Cc1c[nH]cn1)NC(=O)[C@@H]1CCC(=O)N1 ([pGlu]HWSHDWKP-NHEt)	–	–	–	13%	27%	–	15%	32%	–	20%	28%	–	22%
